Tests used:
Escherichia coli = assay: Antibacterial activity against Escherichia coli ATTC 25922 at 1 mg/ml after 24 hrs by well-diffusion method; type: functional; details: ATTC 25922, 24 h, read-out: DIZ
Method in brief: (§1)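 Agar well diffusion. About 1 cm3 of a 24 h infusion-broth culture (10^6 cfu cm-3) was mixed in plates with 15 cm3 molten nutrient agar held at 45°C. Once the agar set, 6 mm wells were punched and filled with compound solution (1 mg ml-1 in DMSO). Plates were incubated 24 h at 37°C, and the inhibition-zone diameter was measured. Ciprofloxacin and sulphamethoxazole were the standards.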

Klebsiella pneumoniae = assay: Antibacterial activity against Klebsiella pneumoniae ATCC 10031 at 1 mg/ml after 24 hrs by well-diffusion method; type: functional; details: ATCC 10031, 24 h, read-out: DIZ
Bacillus cereus = assay: Antibacterial activity against Bacillus cereus ATTC 10702 at 1 mg/ml after 24 hrs by well-diffusion method; type: functional; details: ATTC 10702, 24 h, read-out: DIZ; method in brief: as §1
Salmonella typhimurium = assay: Antibacterial activity against Salmonella Typhimurium ATTC 23564 at 1 mg/ml after 24 hrs by well-diffusion method; type: functional, Salmonella enterica subsp. enterica serovar Typhimurium; details: Salmonella enterica, ATTC 23564, 24 h; read-out: DIZ

Row | Compound | zone of inhibition at 1000 µg/mL (Escherichia coli) | zone of inhibition at 1000 µg/mL (Klebsiella pneumoniae) | zone of inhibition at 1000 µg/mL (Bacillus cereus) | zone of inhibition at 1000 µg/mL (Salmonella typhimurium)
1 | O=C(N/N=C/c1ccccc1)c1ccc(C(=O)N/N=C/c2ccccc2)cc1 | 6 mm | 5 mm | 4 mm | 4 mm
2 | O=C(NN1C(=O)CSC1c1ccccc1)c1ccc(C(=O)NN2C(=O)CSC2c2ccccc2)cc1 (stereo not given) | 8 mm | 6 mm | 8 mm | 7 mm
3 | c1ccc(-c2nnc(-c3ccc(-c4nnc(-c5ccccc5)o4)cc3)o2)cc1 | 8 mm | 7 mm | 8 mm | 7 mm
4 | COc1ccc(/C=N/NC(=O)c2ccc(C(=O)N/N=C/c3ccc(OC)cc3)cc2)cc1 | 6 mm | 6 mm | 6 mm | 4 mm
5 | O=[N+]([O-])c1ccc(-c2nn3c(-c4ccc(-c5nnc6sc(-c7ccc([N+](=O)[O-])cc7)nn56)cc4)nnc3s2)cc1 | 5 mm | 5 mm | 5 mm | 5 mm
6 | O=C(N/N=C/c1ccccc1Br)c1ccc(C(=O)N/N=C/c2ccccc2Br)cc1 | 6 mm | 5 mm | 5 mm | 6 mm
7 | O=C(N/N=C/c1ccccc1Cl)c1ccc(C(=O)N/N=C/c2ccccc2Cl)cc1 | 5 mm | 6 mm | 8 mm | 7 mm
8 | O=C(NN1C(=O)CSC1c1ccccc1Br)c1ccc(C(=O)NN2C(=O)CSC2c2ccccc2Br)cc1 (stereo not given) | 7 mm | 7 mm | 7 mm | 6 mm
9 | Clc1ccc(-c2nnc(-c3ccc(-c4nnc(-c5ccc(Cl)cc5)o4)cc3)o2)cc1 | 8 mm | 4 mm | 8 mm | 6 mm
10 | O=C(N/N=C/c1ccc(O)cc1)c1ccc(C(=O)N/N=C/c2ccc(O)cc2)cc1 | 5 mm | 5 mm | 6 mm | 5 mm
11 | Nn1c(S)nnc1-c1ccc(-c2nnc(S)n2N)cc1 | 7 mm | 6 mm | 5 mm | 6 mm
12 | Clc1ccccc1-c1nn2c(-c3ccc(-c4nnc5sc(-c6ccccc6Cl)nn45)cc3)nnc2s1 | 6 mm | 6 mm | 7 mm | 6 mm
13 | Oc1ccc(-c2nnc(-c3ccc(-c4nnc(-c5ccc(O)cc5)o4)cc3)o2)cc1 | 6 mm | 6 mm | 5 mm | 4 mm
14 | COc1ccc(-c2nnc(-c3ccc(-c4nnc(-c5ccc(OC)cc5)o4)cc3)o2)cc1 | 7 mm | 5 mm | 6 mm | 4 mm
15 | O=C(NN1C(=O)CSC1c1ccccc1Cl)c1ccc(C(=O)NN2C(=O)CSC2c2ccccc2Cl)cc1 (stereo not given) | 7 mm | 6 mm | 6 mm | 6 mm
16 | Nc1ccc(-c2nnc(-c3ccc(-c4nnc(-c5ccc(N)cc5)o4)cc3)o2)cc1 | 6 mm | 5 mm | 6 mm | 5 mm
17 | O=[N+]([O-])c1ccc(-c2nnc(-c3ccc(-c4nnc(-c5ccc([N+](=O)[O-])cc5)o4)cc3)o2)cc1 | 9 mm | 8 mm | 9 mm | 8 mm
18 | O=C(O)c1cn(C2CC2)c2cc(N3CCNCC3)c(F)cc2c1=O [CIPROFLOXACIN] | – | 21 mm | 18 mm | 23 mm
19 | Cc1cc(NS(=O)(=O)c2ccc(N)cc2)no1 [SULFAMETHOXAZOLE] | 12 mm | 10 mm | 10 mm | 11 mm

From ChEMBL document CHEMBL1154788, “Synthesis and antibacterial activity of some novel bis-1,2,4-triazolo[3,4-b]-1,3,4-thiadiazoles and bis-4-thiazolidinone derivatives from terephthalic dihydrazide” (2009)
